The source made the active and inactive calls. The rule behind the calls is not given here.
Assays:
[1] = molecular target: T1, P2X purinoceptor 7 (Homo sapiens) (UniProt Q99572); assay: Antagonist activity at P2X7 receptor in LPS/IFN-gamma-differentiated human THP1 cells assessed as inhibition of BzATP-induced IL-1beta release at 1 uM preincubated for 30 mins followed by BzATP induction measured after 30 mins by ELISA relative to control; type: cell-based; conditions: THP-1
T1 sequence (whole entry): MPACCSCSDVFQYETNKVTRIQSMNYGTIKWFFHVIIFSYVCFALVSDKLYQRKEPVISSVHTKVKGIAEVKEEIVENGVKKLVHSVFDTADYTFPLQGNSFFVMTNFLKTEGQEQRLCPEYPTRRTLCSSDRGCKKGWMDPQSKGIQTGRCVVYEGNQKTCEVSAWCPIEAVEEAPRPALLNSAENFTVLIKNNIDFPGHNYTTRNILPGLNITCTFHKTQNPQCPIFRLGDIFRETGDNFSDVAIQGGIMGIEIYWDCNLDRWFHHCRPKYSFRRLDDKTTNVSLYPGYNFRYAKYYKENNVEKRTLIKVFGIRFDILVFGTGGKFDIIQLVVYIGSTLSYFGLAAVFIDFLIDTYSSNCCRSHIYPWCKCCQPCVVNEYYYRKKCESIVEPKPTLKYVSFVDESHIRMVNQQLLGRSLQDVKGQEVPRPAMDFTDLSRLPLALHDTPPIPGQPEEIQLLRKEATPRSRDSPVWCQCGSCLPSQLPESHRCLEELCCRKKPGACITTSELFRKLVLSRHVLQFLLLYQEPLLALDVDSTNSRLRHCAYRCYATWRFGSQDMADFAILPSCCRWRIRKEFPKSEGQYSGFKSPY
Method in brief: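 LPS-primed THP-1 human monocytes were stimulated with BzATP, and IL-1β release was measured by ELISA. Test compound was given at a single concentration of 1 µM, and results are expressed as percent inhibition of BzATP-induced IL-1β release.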

[2] = molecular target: T2, P2X purinoceptor 1 (Mus musculus) (UniProt P51576); assay: Antagonist activity at recombinant mouse P2X1 receptor overexpressed in Xenopus oocytes assessed as inhibition of ATP-induced ion current at 10 uM preincubated for 20 mins followed by ATP induction by two-electrode voltage clamping method relative to control; type: cell-based
T2 sequence (whole entry): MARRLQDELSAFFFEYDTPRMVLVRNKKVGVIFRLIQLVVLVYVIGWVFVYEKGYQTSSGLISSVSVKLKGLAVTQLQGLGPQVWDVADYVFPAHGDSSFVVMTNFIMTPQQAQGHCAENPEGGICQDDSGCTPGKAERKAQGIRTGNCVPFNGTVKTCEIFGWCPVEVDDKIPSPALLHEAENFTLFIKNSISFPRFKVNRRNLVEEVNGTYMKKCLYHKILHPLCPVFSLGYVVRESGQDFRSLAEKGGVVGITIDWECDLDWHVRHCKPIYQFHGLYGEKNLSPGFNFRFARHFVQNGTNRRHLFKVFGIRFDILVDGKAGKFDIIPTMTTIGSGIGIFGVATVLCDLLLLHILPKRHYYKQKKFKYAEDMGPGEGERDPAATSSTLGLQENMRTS
Method in brief: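 Two-electrode voltage clamp on Xenopus oocytes expressing the receptor after cRNA microinjection. Current was evoked by 2 µM ATP, with test compound at 10 µM.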

Mus musculus [3] = assay: Antiarthritic activity in CII-induced DBA/1J mouse arthritic model assessed as decrease in chronic inflammation at 50 mg/kg, ip measured 10 days post second CII booster by Hematoxylin and eosin staining relative to CII-treated control; type: functional, organism-based; design: dose 50 mg/kg
Method in brief: (§1)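 Mouse type II collagen-induced arthritis; 50 mg/kg dosed by injection. Ankle histology was scored as cumulative arthritis injury scores against the vehicle-treated CII group.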

Mus musculus [4] = assay: Antiarthritic activity in CII-induced DBA/1J mouse arthritic model assessed as decrease in abcess formation at 50 mg/kg, ip measured 10 days post second CII booster by Hematoxylin and eosin staining relative to CII-treated control; type: functional, organism-based; design: dose 50 mg/kg; method in brief: as §1
Mus musculus [5] = assay: Downregulation of COX-2 expression in ankle tissue of CII-induced DBA/1J mouse arthritic model at 25 to 50 mg/kg, ip measured 10 days post second CII booster by immunoblot analysis; type: functional, organism-based
Mus musculus [6] = assay: Downregulation of iNOS expression in ankle tissue of CII-induced DBA/1J mouse arthritic model at 25 to 50 mg/kg, ip measured 10 days post second CII booster by immunoblot analysis; type: functional, organism-based
Rattus norvegicus = assay: Antiinflammatory activity in Sprague-Dawley rat assessed as decrease in carrageenan-induced paw edema at 10 mg/kg, ip preincubated for 1 hr followed by carrageenan challenge measured after 3 to 6 hrs by plethysmometer relative to control

inhibition [1]: > 95%
inhibition [2]: 16%
SMILES: O=C1NC(=O)N(C2CCN(C(=O)c3ccc(Cl)c(C(F)(F)F)c3)CC2)C1Cc1ccc(OS(=O)(=O)c2cccc3cnccc23)cc1 (racemic)
Activity (Mus musculus [3]): Active
Activity (Mus musculus [4]): Active
Activity (Mus musculus [5]): Active
Activity (Mus musculus [6]): Active
Activity (Rattus norvegicus): Active

Source: ChEMBL document CHEMBL3414458, “Discovery of novel 2,5-dioxoimidazolidine-based P2X(7) receptor antagonists as constrained analogues of KN62” (J Med Chem, 2015)
